Compounds with a hit are over-represented: about 2.2% of the library has one in this group of screens.
HNF4A DNA FP = change in binding of human HNF4A to DNA, primary screen, biochemical, fluorescence polarization, FITC-DNA. 1 h. activity change, % at 10 µM. Hepatocyte nuclear factor 4-alpha (Homo sapiens), P41235. 0.3% of 360,000 active; in the data active means activity change above about 30%, passing the limit was not always enough
Target sequence (P41235 whole entry, looked up): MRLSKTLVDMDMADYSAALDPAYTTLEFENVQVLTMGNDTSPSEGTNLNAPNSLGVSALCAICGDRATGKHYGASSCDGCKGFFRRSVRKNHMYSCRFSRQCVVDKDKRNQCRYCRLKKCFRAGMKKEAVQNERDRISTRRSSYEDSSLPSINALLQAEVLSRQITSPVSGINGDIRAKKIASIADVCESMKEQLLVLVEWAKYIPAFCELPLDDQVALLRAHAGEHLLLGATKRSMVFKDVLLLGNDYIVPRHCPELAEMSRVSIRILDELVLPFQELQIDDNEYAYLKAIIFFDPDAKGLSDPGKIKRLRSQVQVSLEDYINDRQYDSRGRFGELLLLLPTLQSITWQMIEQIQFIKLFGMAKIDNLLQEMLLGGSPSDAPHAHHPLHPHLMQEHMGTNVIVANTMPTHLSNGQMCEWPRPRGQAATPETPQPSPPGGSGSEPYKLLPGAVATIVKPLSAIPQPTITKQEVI
Myeloid diff MLP = induction of myeloid progenitor differentiation, primary screen, cell-based, flow cytometry, MLPCN library; ER-HoxA9 myeloid progenitors, lysozyme-GFP differentiation; calls only at 10 µM; 1% of 360,000 active;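 active means normalized GFP-positive differentiation at or above the plate's own cutoff, the solvent-only control mean plus 3 SD; inconclusive means no clear call, values can overlap the other calls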;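 further: cells exposed to compound for four days before flow analysis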
CSN inh = inhibitors of CSN-mediated cullin deneddylation, primary screen, biochemical, fluorescence polarization, uHTS | AID 651999, 2013 | COP9 signalosome complex subunit 5 (Homo sapiens), Q92905 | inhibition, % at 12.5 µM | Purified CSN, SCF-Nedd8-OG deneddylation | 0.38% of 360,000 active;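 active means pattern-corrected inhibition above about 35%, with an unprinted fluorescence ratio check between 0.5 and 1.5, limit read from the data, passing the limit was not always enough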;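 further: 0% = enzyme with substrate and 100% = substrate without enzyme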
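Assay system: purified human Csn5 enzyme expressed in HEK293T cells; measure: % inhibition; also added: SCFSkp2-Nedd8OG substrate at 10 nM final; technique: fluorescence polarization; times: reaction 90 min, room temperature; medium: Tris buffer pH 7.5, NaCl, DTT, Tween-20, trehalose, ovalbumin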
Granule exo inh = LAMP-1 surface exposure blockers, TALL-104 cells – cell-based, flow cytometry, MLPCN library, primary screen. 0.66% of 360,000 active. AID 651702, 2012. inhibition, % at 10 µM. TALL-104 LAMP-1 surface exposure; cells stimulated with thapsigargin and PMA;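 active means inhibition above about 55%, limit read from the data; inconclusive means no clear call, values can overlap the other calls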
Starred values were filed as active, the others as inactive.

Results for COc1ccc(C(c2sc3nc(C)nn3c2O)N2CCN(CCO)CC2)cc1OC (centres undefined) ?
HNF4A DNA FP: -0.2; Myeloid diff MLP: active; CSN inh: 2.2; Granule exo inh: 27.9

How did C=Cn1cc[n+](CC(=O)c2ccc(C)cc2)c1 do in these assays?
HNF4A DNA FP: 3.7; Myeloid diff MLP: inactive; CSN inh: -1.4; Granule exo inh: -2.1

Results for COc1ccc(N=C2S/C(=C\c3ccc(Cl)c([N+](=O)[O-])c3)C(=O)N2CCN(C)C)cc1 ?
HNF4A DNA FP: 1.7; Myeloid diff MLP: inactive; CSN inh: 3.5; Granule exo inh: 72.8*

What do the screens show for `COc1cc(NC(=O)CCc2nnc3ccc(N4CCCCC4)nn23)cc(OC)c1OC`?
HNF4A DNA FP: 1.2; Myeloid diff MLP: active; CSN inh: -0.7; Granule exo inh: 1.2

How did O=c1c2ccccc2sc2ccc(NCCCN3CCOCC3)cc12 do in these assays?
HNF4A DNA FP: 7.6; Myeloid diff MLP: active; CSN inh: 4.2; Granule exo inh: -1.3

What do the screens show for `Cc1ccc(C2C3CN(C(C)C)CC=C3C(C#N)=C(N)C2(C#N)C#N)cc1` (centres undefined)?
HNF4A DNA FP: -51.5; Myeloid diff MLP: active; CSN inh: -22.3; Granule exo inh: -1.0

Results for CCOC(=O)c1cc(-c2ccccc2)sc1NC(=O)C(C)C ?
HNF4A DNA FP: -3.2; Myeloid diff MLP: inactive; CSN inh: 3.4; Granule exo inh: 4.5

How did COc1cccc(/C=C/C(=O)NNC(=O)c2ccco2)c1OC do in these assays?
HNF4A DNA FP: -3.4; Myeloid diff MLP: inactive; CSN inh: -0.2; Granule exo inh: 10.3

What do the screens show for `Nc1c2c(nc3ccccc13)CCC2`?
HNF4A DNA FP: 34.9*; Myeloid diff MLP: inactive; CSN inh: -0.5; Granule exo inh: -0.9

Results for COc1ccc(Nc2cc(C)nc3ncnn23)c(OC)c1 ?
HNF4A DNA FP: 3.6; Myeloid diff MLP: inactive; CSN inh: -4.0; Granule exo inh: 2.5

What do the screens show for `CNC[C@@H]1Oc2cc(Br)ccc2S(=O)(=O)N([C@@H](C)CO)C[C@H]1C`?
HNF4A DNA FP: -3.1; Myeloid diff MLP: inactive; CSN inh: 5.5; Granule exo inh: 2.9

Results for COc1cccc(OCCOCCN(C)CCO)c1 ?
HNF4A DNA FP: -0.5; Myeloid diff MLP: active; CSN inh: -1.4; Granule exo inh: -3.5

What do the screens show for `CCCN1C(=O)S/C(=C/c2ccc(N3CCOCC3)o2)C1=O`?
HNF4A DNA FP: 217.0; Myeloid diff MLP: inconclusive; CSN inh: 46.3; Granule exo inh: 34.3

How did COc1cccc(OCc2cc(C(=O)NC3CCOCC3)no2)c1 do in these assays?
HNF4A DNA FP: 2.8; Myeloid diff MLP: active; CSN inh: -5.1; Granule exo inh: -3.1

How did O/C(=C\c1ccc2ccccc2n1)c1ccc(O)cc1O do in these assays?
HNF4A DNA FP: 64.9*; Myeloid diff MLP: inactive; CSN inh: 37.5; Granule exo inh: -7.1

How did NC(=O)C1CCN(c2nc(-c3ccc(F)cc3)cs2)CC1 do in these assays?
HNF4A DNA FP: -0.9; Myeloid diff MLP: active; CSN inh: 0.4; Granule exo inh: 6.0

How did COc1ccc(N2CCN(C(=O)C3CCCN(S(=O)(=O)c4c(C)noc4C)C3)CC2)cc1 (centres undefined) do in these assays?
HNF4A DNA FP: 0.1; Myeloid diff MLP: inactive; CSN inh: 4.6; Granule exo inh: -2.2

Results for Cc1cccc(NS(=O)(=O)c2ccc(NC(=O)N3CCCCC3)cc2)c1 ?
HNF4A DNA FP: 0.4; Myeloid diff MLP: inactive; CSN inh: 42.8*; Granule exo inh: 0.0

What do the screens show for `Cc1ccc2c(c1)N(C)/C(=C/c1cccc[n+]1C)S2`?
HNF4A DNA FP: 0.7; Myeloid diff MLP: inconclusive; CSN inh: 4.8; Granule exo inh: -4.2

Results for Cc1cccc(C=NOCCc2ccccc2)n1 ?
HNF4A DNA FP: -0.6; Myeloid diff MLP: inactive; CSN inh: -0.9; Granule exo inh: 18.8

How did Cc1c(CCOC(=O)c2ccccc2)sc[n+]1CC(=O)c1ccc(Br)cc1 do in these assays?
HNF4A DNA FP: 5.4; Myeloid diff MLP: inactive; CSN inh: -3.1; Granule exo inh: 94.6*

Results for CCCCN(CC)CCCNC(=O)c1ccc2c(c1)N(CC)C(=O)c1ccccc1S2(=O)=O ?
HNF4A DNA FP: 2.2; Myeloid diff MLP: inactive; CSN inh: 0.1; Granule exo inh: 25.7

Results for COc1cc(NC(=O)C2=C(N3CCOCC3)/C(=C\c3ccc(Cl)cc3Cl)CC2)cc(OC)c1OC ?
HNF4A DNA FP: 4.0; Myeloid diff MLP: inactive; CSN inh: -2.6; Granule exo inh: 1.3

Results for CCc1ccc(/C=N/N2CCN(c3ccccn3)CC2)cc1 ?
HNF4A DNA FP: 60.6*; Myeloid diff MLP: inactive; CSN inh: 0.8; Granule exo inh: 10.6

How did CCN(CC)C(C)C(=O)Nc1c2c(cc3c1CCC3)CCC2 (centres undefined) do in these assays?
HNF4A DNA FP: 0.3; Myeloid diff MLP: active; CSN inh: 1.7; Granule exo inh: 3.6

Results for CCN(CC(=O)Nc1ccccc1-c1ccccc1)Cc1nc2ccccc2c(=O)[nH]1 ?
HNF4A DNA FP: 2.3; Myeloid diff MLP: active; CSN inh: -0.1; Granule exo inh: -2.9

How did CCOC(=O)c1cnn2c(C)cc(-c3ccccc3)nc12 do in these assays?
HNF4A DNA FP: 52.9*; Myeloid diff MLP: inactive; CSN inh: -5.0; Granule exo inh: -1.9

What do the screens show for `Cc1ccc(Sc2ccc(N)cn2)cc1`?
HNF4A DNA FP: 4.6; Myeloid diff MLP: inactive; CSN inh: 44.7*; Granule exo inh: -4.1

How did Cc1ccc(C)c(CN2C(=O)CSc3ccc(C(=O)N4CCCC4)cc32)c1 do in these assays?
HNF4A DNA FP: 0.6; Myeloid diff MLP: inactive; CSN inh: 2.5; Granule exo inh: 1.5

What do the screens show for `CCCCc1nc2cc(C(=O)N3CCCC(COC)C3)ccc2o1` (centres undefined)?
HNF4A DNA FP: -5.1; Myeloid diff MLP: inactive; CSN inh: 2.8; Granule exo inh: -0.2

How did Cc1ccc(N2NC(=O)/C(=C/c3ccc(-c4ccc(Cl)c(C(=O)O)c4)o3)C2=O)cc1 do in these assays?
HNF4A DNA FP: -4.7; Myeloid diff MLP: inactive; CSN inh: 14.6; Granule exo inh: -2.5

What do the screens show for `Cc1csc(NC(=O)c2cc(C)on2)n1`?
HNF4A DNA FP: 3.8; Myeloid diff MLP: inactive; CSN inh: -1.6; Granule exo inh: -6.8

Assay outcomes (PubChem)
